Measurements published in PMC9020136 (Science (New York, N.Y.), 2022).

Legend:
Bacilus subtilis = assay: MIC, broth-microdilution method; type: cell-based
bacterial membranes = assay: Membrane permeabilization, influx of viability stain SYTOX Green; type: cell-based, B. subtilis; conditions: concentration twice the MIC value
In short: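 Live B. subtilis cells imaged over time by confocal microscopy after exposure to a lethal level of test compound. SYTOX Green was used as a viability stain, with its entry into cells read as membrane permeabilization.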

In the case of (−)-Himastatin [(−)-himastatin (1)], the MIC (Bacilus subtilis) is reported as 1 µg/mL and the “time to permeabilization of bacterial membranes” value (bacterial membranes) is reported as ≤ 30 min.
